Results as given in ChEMBL document CHEMBL1125136, “Quinolone antibacterial agents substituted at the 7-position with spiroamines. Synthesis and structure-activity relationships” (1990).
Converted amounts (≈) assume the structure as drawn.

Tested on: Klebsiella pneumoniae
Test: Evaluated for minimum inhibitory concentration against gram-negative bacteria Klebsiella pneumoniae MGH-2
Assay type: functional
Details: not given
Summary of the method: (§1)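 Broth microdilution MIC by standard technique. Values come from duplicate experiments and are stated as accurate to ±50%.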
`O=C(O)c1cn(C2CC2)c2cc(N3CCNCC3)c(F)cc2c1=O` [CIPROFLOXACIN] gave an MIC of 0.025 µg/mL (≈ 0.0754 µM). With `NC1CCN(c2c(F)cc3c(=O)c(C(=O)O)cn(C4CC4)c3c2F)C1` (stereo not given) the MIC was 0.025 µg/mL (≈ 0.0716 µM). `CCn1cc(C(=O)O)c(=O)c2cc(F)c(N3CCC4(CCNC4)C3)c(F)c21` (stereo not given) gave an MIC of 0.2 µg/mL (≈ 0.53 µM). With `CCn1cc(C(=O)O)c(=O)c2cc(F)c(N3CCC4(CCCN4)C3)c(F)c21.Cl` (stereo not given) the MIC was 0.4 µg/mL. For `CC1COc2c(N3CCN(C)CC3)c(F)cc3c(=O)c(C(=O)O)cn1c23` (stereo not given) [OFLOXACIN], the MIC was 0.2 µg/mL (≈ 0.553 µM).

Tested on: Pseudomonas aeruginosa
Test: Evaluated for minimum inhibitory concentration against gram-negative bacteria Pseudomonas aeruginosa UI-18
Assay type: functional
Details: not given
Summary of the method: as §1
Work on `O=C(O)c1cn(C2CC2)c2cc(N3CCNCC3)c(F)cc2c1=O` [CIPROFLOXACIN] yielded an MIC of 0.1 µg/mL (≈ 0.302 µM). `NC1CCN(c2c(F)cc3c(=O)c(C(=O)O)cn(C4CC4)c3c2F)C1` (stereo not given) showed an MIC of 0.1 µg/mL (≈ 0.286 µM). In the case of `CCn1cc(C(=O)O)c(=O)c2cc(F)c(N3CCC4(CCNC4)C3)c(F)c21` (stereo not given), the MIC is reported as 0.8 µg/mL (≈ 2.12 µM). In the case of `CCn1cc(C(=O)O)c(=O)c2cc(F)c(N3CCC4(CCCN4)C3)c(F)c21.Cl` (stereo not given), the MIC is reported as 1.6 µg/mL. In the case of `CC1COc2c(N3CCN(C)CC3)c(F)cc3c(=O)c(C(=O)O)cn1c23` (stereo not given) [OFLOXACIN], the MIC is reported as 1.6 µg/mL (≈ 4.43 µM).

Tested on: Escherichia coli
Test: In vivo protective dose for mouse protection assay in Escherichia coli Vogel after peroral administration
Assay type: functional
Details: po, read-out: PD50
Summary of the method: (§2)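 Female Charles River CD-1 mice were given an acute, lethal, systemic infection. A single dose of compound was given at the time of challenge, by the route stated in the line, with 16 animals per dose level. The read-out is the median protective dose (PD50, mg/kg). Per the footnote, values come from 16 animals per test, with a mean variation of ±34%.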
For `CCn1cc(C(=O)O)c(=O)c2cc(F)c(N3CCC4(CCNC4)C3)c(F)c21` (stereo not given), the ED50 was over 100 mg/kg.

Tested on: Streptococcus pyogenes
Test: Evaluated for minimum inhibitory concentration against gram-positive bacteria Streptococcus pyogenes C203
Details: not given
Compound `O=C(O)c1cn(C2CC2)c2cc(N3CCNCC3)c(F)cc2c1=O` [CIPROFLOXACIN] has an MIC of 0.2 µg/mL (≈ 0.604 µM). Compound `NC1CCN(c2c(F)cc3c(=O)c(C(=O)O)cn(C4CC4)c3c2F)C1` (stereo not given) has an MIC of 0.25 µg/mL (≈ 0.716 µM). Work on `CCn1cc(C(=O)O)c(=O)c2cc(F)c(N3CCC4(CCNC4)C3)c(F)c21` (stereo not given) yielded an MIC of 0.1 µg/mL (≈ 0.265 µM). Compound `CCn1cc(C(=O)O)c(=O)c2cc(F)c(N3CCC4(CCCN4)C3)c(F)c21.Cl` (stereo not given) has an MIC of 1.6 µg/mL. In the case of `CC1COc2c(N3CCN(C)CC3)c(F)cc3c(=O)c(C(=O)O)cn1c23` (stereo not given) [OFLOXACIN], the MIC is reported as 3.1 µg/mL (≈ 8.58 µM).

Tested on: Pseudomonas
Test: Evaluated for minimum inhibitory concentration against gram-negative bacteria Pseudomonas rettgeri H1771
Assay type: functional
Details: not given
Summary of the method: as §1
Compound `O=C(O)c1cn(C2CC2)c2cc(N3CCNCC3)c(F)cc2c1=O` [CIPROFLOXACIN] has an MIC of 0.025 µg/mL (≈ 0.0754 µM). Compound `NC1CCN(c2c(F)cc3c(=O)c(C(=O)O)cn(C4CC4)c3c2F)C1` (stereo not given) has an MIC of 0.05 µg/mL (≈ 0.143 µM). With `CCn1cc(C(=O)O)c(=O)c2cc(F)c(N3CCC4(CCNC4)C3)c(F)c21` (stereo not given) the MIC was 1.6 µg/mL (≈ 4.24 µM). Work on `CCn1cc(C(=O)O)c(=O)c2cc(F)c(N3CCC4(CCCN4)C3)c(F)c21.Cl` (stereo not given) yielded an MIC of 0.8 µg/mL. Compound `CC1COc2c(N3CCN(C)CC3)c(F)cc3c(=O)c(C(=O)O)cn1c23` (stereo not given) [OFLOXACIN] has an MIC of 0.4 µg/mL (≈ 1.11 µM).

Tested on: Staphylococcus aureus
Test: Evaluated for minimum inhibitory concentration against […] bacteria Staphylococcus aureus H228
Assay type: functional
Details: not given
Summary of the method: as §1
Work on `O=C(O)c1cn(C2CC2)c2cc(N3CCNCC3)c(F)cc2c1=O` [CIPROFLOXACIN] yielded an MIC of 1.6 µg/mL (≈ 4.83 µM). With `NC1CCN(c2c(F)cc3c(=O)c(C(=O)O)cn(C4CC4)c3c2F)C1` (stereo not given) the MIC was 0.05 µg/mL (≈ 0.143 µM). `CCn1cc(C(=O)O)c(=O)c2cc(F)c(N3CCC4(CCNC4)C3)c(F)c21` (stereo not given) gave an MIC of 0.1 µg/mL (≈ 0.265 µM). Work on `CCn1cc(C(=O)O)c(=O)c2cc(F)c(N3CCC4(CCCN4)C3)c(F)c21.Cl` (stereo not given) yielded an MIC of 1.6 µg/mL. Compound `CC1COc2c(N3CCN(C)CC3)c(F)cc3c(=O)c(C(=O)O)cn1c23` (stereo not given) [OFLOXACIN] has an MIC of 3.1 µg/mL (≈ 8.58 µM).

Tested on: Enterobacter cloacae
Test: Evaluated for minimum inhibitory concentration against gram-negative bacteria Enterobacter cloacae HA 2646
Assay type: functional
Details: not given
`NC1CCN(c2c(F)cc3c(=O)c(C(=O)O)cn(C4CC4)c3c2F)C1` (stereo not given) gave an MIC of 0.025 µg/mL (≈ 0.0716 µM). Compound `CCn1cc(C(=O)O)c(=O)c2cc(F)c(N3CCC4(CCNC4)C3)c(F)c21` (stereo not given) has an MIC of 0.2 µg/mL (≈ 0.53 µM). Work on `CCn1cc(C(=O)O)c(=O)c2cc(F)c(N3CCC4(CCCN4)C3)c(F)c21.Cl` (stereo not given) yielded an MIC of 0.2 µg/mL. With `CC1COc2c(N3CCN(C)CC3)c(F)cc3c(=O)c(C(=O)O)cn1c23` (stereo not given) [OFLOXACIN] the MIC was 0.1 µg/mL (≈ 0.277 µM).

Tested on: Escherichia coli
Test: Evaluated for minimum inhibitory concentration against gram-negative bacteria Escherichia coli Vogel
Assay type: functional
Details: not given
Summary of the method: as §1
In the case of `O=C(O)c1cn(C2CC2)c2cc(N3CCNCC3)c(F)cc2c1=O` [CIPROFLOXACIN], the MIC is reported as 0.025 µg/mL (≈ 0.0754 µM). Compound `NC1CCN(c2c(F)cc3c(=O)c(C(=O)O)cn(C4CC4)c3c2F)C1` (stereo not given) has an MIC of 0.013 µg/mL (≈ 0.0372 µM). With `CCn1cc(C(=O)O)c(=O)c2cc(F)c(N3CCC4(CCNC4)C3)c(F)c21` (stereo not given) the MIC was 0.1 µg/mL (≈ 0.265 µM). `CCn1cc(C(=O)O)c(=O)c2cc(F)c(N3CCC4(CCCN4)C3)c(F)c21.Cl` (stereo not given) showed an MIC of 0.2 µg/mL. For `CC1COc2c(N3CCN(C)CC3)c(F)cc3c(=O)c(C(=O)O)cn1c23` (stereo not given) [OFLOXACIN], the MIC was 0.2 µg/mL (≈ 0.553 µM).

Tested on: not listed separately
Test: Evaluated for minimum inhibitory concentration against […] bacteria […] SV-1
Assay type: functional
Details: not given
Summary of the method: as §1
With `O=C(O)c1cn(C2CC2)c2cc(N3CCNCC3)c(F)cc2c1=O` [CIPROFLOXACIN] the MIC was 0.4 µg/mL (≈ 1.21 µM). `NC1CCN(c2c(F)cc3c(=O)c(C(=O)O)cn(C4CC4)c3c2F)C1` (stereo not given) showed an MIC of 0.05 µg/mL (≈ 0.143 µM). For `CCn1cc(C(=O)O)c(=O)c2cc(F)c(N3CCC4(CCNC4)C3)c(F)c21` (stereo not given), the MIC was 0.2 µg/mL (≈ 0.53 µM). `CCn1cc(C(=O)O)c(=O)c2cc(F)c(N3CCC4(CCCN4)C3)c(F)c21.Cl` (stereo not given) showed an MIC of 1.6 µg/mL. `CC1COc2c(N3CCN(C)CC3)c(F)cc3c(=O)c(C(=O)O)cn1c23` (stereo not given) [OFLOXACIN] gave an MIC of 0.4 µg/mL (≈ 1.11 µM).

Tested on: Staphylococcus aureus
Test: Evaluated for minimum inhibitory concentration against […] bacteria Staphylococcus aureus UC-76
Assay type: functional
Details: not given
Summary of the method: as §1
For `O=C(O)c1cn(C2CC2)c2cc(N3CCNCC3)c(F)cc2c1=O` [CIPROFLOXACIN], the MIC was 0.1 µg/mL (≈ 0.302 µM). `NC1CCN(c2c(F)cc3c(=O)c(C(=O)O)cn(C4CC4)c3c2F)C1` (stereo not given) showed an MIC of 0.025 µg/mL (≈ 0.0716 µM). Compound `CCn1cc(C(=O)O)c(=O)c2cc(F)c(N3CCC4(CCNC4)C3)c(F)c21` (stereo not given) has an MIC of 0.05 µg/mL (≈ 0.132 µM). For `CCn1cc(C(=O)O)c(=O)c2cc(F)c(N3CCC4(CCCN4)C3)c(F)c21.Cl` (stereo not given), the MIC was 0.8 µg/mL. With `CC1COc2c(N3CCN(C)CC3)c(F)cc3c(=O)c(C(=O)O)cn1c23` (stereo not given) [OFLOXACIN] the MIC was 0.4 µg/mL (≈ 1.11 µM).

Tested on: Enterococcus faecalis
Test: Evaluated for minimum inhibitory concentration against gram-positive bacteria Staphylococcus faecalis MGH-2
Details: not given
`O=C(O)c1cn(C2CC2)c2cc(N3CCNCC3)c(F)cc2c1=O` [CIPROFLOXACIN] gave an MIC of 0.4 µg/mL (≈ 1.21 µM). With `NC1CCN(c2c(F)cc3c(=O)c(C(=O)O)cn(C4CC4)c3c2F)C1` (stereo not given) the MIC was 0.05 µg/mL (≈ 0.143 µM). `CCn1cc(C(=O)O)c(=O)c2cc(F)c(N3CCC4(CCNC4)C3)c(F)c21` (stereo not given) gave an MIC of 0.2 µg/mL (≈ 0.53 µM). Work on `CCn1cc(C(=O)O)c(=O)c2cc(F)c(N3CCC4(CCCN4)C3)c(F)c21.Cl` (stereo not given) yielded an MIC of 3.1 µg/mL. `CC1COc2c(N3CCN(C)CC3)c(F)cc3c(=O)c(C(=O)O)cn1c23` (stereo not given) [OFLOXACIN] gave an MIC of 6.3 µg/mL (≈ 17.4 µM).

Tested on: Escherichia coli
Test: In vivo protective dose was determined in mouse protection assay in Escherichia coli Vogel after subcutaneous administration
Assay type: functional
Details: sc, read-out: PD50
Summary of the method: as §2
With `CCn1cc(C(=O)O)c(=O)c2cc(F)c(N3CCC4(CCNC4)C3)c(F)c21` (stereo not given) the ED50 was 15 mg/kg.

Tested on: Escherichia coli
Test: Evaluated for minimum concentration needed to produce linear DNA at an intensity relative to oxolinic acid at 10 mg/mL. by gyrase mediated cleavage of DNA in Escherichia coli 560.
Assay type: functional
Details: read-out: MIC
Work on `NC1CCN(c2c(F)cc3c(=O)c(C(=O)O)cn(C4CC4)c3c2F)C1` (stereo not given) yielded a minimum concentration for gyrase-mediated DNA cleavage of 0.1 µg/mL. For `CCn1cc(C(=O)O)c(=O)c2cc(F)c(N3CCC4(CCNC4)C3)c(F)c21` (stereo not given), the minimum concentration for gyrase-mediated DNA cleavage was 2.5 µg/mL. With `CCn1cc(C(=O)O)c(=O)c2cc(F)c(N3CCC4(CCCN4)C3)c(F)c21.Cl` (stereo not given) the minimum concentration for gyrase-mediated DNA cleavage was 2.5 µg/mL. Work on `CC1COc2c(N3CCN(C)CC3)c(F)cc3c(=O)c(C(=O)O)cn1c23` (stereo not given) [OFLOXACIN] yielded a minimum concentration for gyrase-mediated DNA cleavage of 6.2 µg/mL.
